Results collected from several papers.

SMILES	host	sample	route	dose	setting	AUC(0-t)
CN1CCN(CC2CCN(c3cncc4[nH]c(-c5cc(F)cc(F)c5)nc34)CC2)CC1	mouse	blood	oral	10 mg/kg	–	3.57 µM·h
CCc1ccc(Cc2cc([C@@H]3O[C@H](CO)[C@@H](O)[C@H](O)[C@H]3O)cc3c2CCC3)cc1	male C57BL/6 mouse	plasma	intravenous	1 mg/kg	–	1440 ng·h/mL
Cn1ccnc1N1CCN(CC2CCN(c3nccc4[nH]c(-c5cc(F)cc(F)c5)nc34)CC2)CC1	BALB/c mouse	blood	oral	20 mg/kg	–	19 µM·h
CCc1cc(C(=O)NC)c2nccc(N3CCc4c(cc(Cn5ccnc5)cc4-c4cn(C)nc4C(F)(F)F)C3=O)c2c1	male CD-1 mouse	plasma	intravenous	3 mg/kg	–	4180 ng·h/mL
Cc1nc(-c2cnc(NC(C)C)n(C)c2=O)ccc1Oc1ccnc(-c2cnn(C)c2)c1	female mouse	plasma	oral	7.5 mg/kg	single dose	52600 ng·h/mL
COc1nc(-c2cc(C)c(N[C@@H](C)c3cc(F)cc(F)c3)nn2)ccc1-n1cnc(C)c1	male CD-1 mouse	plasma	oral	5 mg/kg	single dose	9560 ng·h/mL
COc1ccc(C(O)COc2ccc(-c3csc(-c4ccc(OCC(O)c5ccc(OC)c(OC)c5)cc4)n3)cc2)cc1OC (stereo not drawn)	C57BL/6 mouse	plasma	oral	75 mg/kg	–	73000 ng·h/mL
C=CC(=O)N1CC2CC(n3nc(-c4ccc(C(=O)Nc5ccccn5)cc4)c4c(N)ncnc43)CC2C1 (stereo not drawn)	SCID mouse	plasma	oral	5 mg/kg	–	1120 ng·h/mL
Fc1ccc(-c2nc3c(N4CCC(CN5CCOCC5)CC4)nccc3[nH]2)cc1F	BALB/c mouse	blood	oral	20 mg/kg	–	34.6 µM·h
CSc1cc(Oc2ccnc3[nH]c(=O)cnc23)ccc1NC(=O)Nc1cc(C(C)(C)C)nn1-c1ccccc1	BALB/c mouse	plasma	oral	10 mg/kg	–	275 µM·h
CN1CCN(CC2CCN(c3nccc4[nH]c(-c5cc(F)cc(F)c5)nc34)CC2)CC1	mouse	blood	intravenous	2 mg/kg	–	2.42 µM·h
CC[C@H](C)[C@@H]1NC(=O)[C@@](C)(NC(=O)[C@H](CCCNC(=N)N)NC(=O)[C@H](CC(C)C)NC(=O)[C@@H](NC(=O)[C@H](CCC(N)=O)NC(=O)[C@H](CC(C)C)NC(C)=O)[C@@H](C)O)CCCC=CCCC[C@@](C)(C(=O)N[C@@H](CC(C)C)C(=O)N[C@@H](Cc2ccc3ccccc3c2)C(N)=O)NC(=O)[C@H](CCCNC(=N)N)NC(=O)[C@H](CCC(N)=O)NC1=O	male BALB/c mouse	plasma	intravenous	15 mg/kg	–	260000 ng·h/mL
CC=Cc1ccc(O)c(OC)c1	mouse	plasma	intranasal	100 mg/kg	–	9980 ng·h/mL
C[C@H]1[C@@H](O)O[C@@H]2O[C@@]3(C)CC[C@H]4[C@H](C)CC[C@@H]1[C@@]24OO3	female SCID mouse	plasma	oral	60 mg/kg	–	382 ng·h/mL
COc1nc(-c2cc(C)c(N[C@@H](C)c3ccc(F)cc3)nn2)ccc1-n1cnc(C)c1	male CD-1 mouse	plasma	oral	5 mg/kg	single dose	12700 ng·h/mL
Cc1nc2ccc(F)cc2n1-c1nc(N)c(F)c(Nc2ccc(C(F)(F)F)cc2)n1	nude mouse	plasma	oral	10 mg/kg	–	19300 ng·h/mL
Cc1ccc2cncc(N3CCc4c(cc(Cn5ccnc5)cc4-c4cn(C)nc4C(F)(F)F)C3=O)c2c1	male CD-1 mouse	plasma	oral	50 mg/kg	–	36300 ng·h/mL
CCOC(=O)c1sc(Nc2ncccn2)nc1-c1ccccn1	male CD-1 mouse	plasma	intravenous	2 mg/kg	–	448 ng·h/mL
CC(C)(Nc1nc(-c2ccccn2)nc2ccccc12)c1ccccn1	female BALB/c mouse	plasma	intravenous	1 mg/kg	–	1450 ng·h/mL
CN1CCN(C(=O)CN[C@@H]2C[C@H]2c2ccc(OCc3ccccc3)cc2)CC1	mouse	plasma	intraperitoneal	10 mg/kg	–	1660 ng·h/mL
Cc1ccc(NC(=O)c2ccc(CN3CCN(C)CC3)cc2)cc1Nc1nccc(-c2cncc(-c3oncc3C)c2)n1	male C57BL/6 mouse	brain	oral	100 mg/kg/day	–	1170 ng·h/mL
COc1cc(OC)c2nccc(N3CCc4c(cc(Cn5ccnc5)cc4-c4cn(C)nc4C(F)(F)F)C3=O)c2c1	male CD-1 mouse	plasma	oral	50 mg/kg	–	60600 ng·h/mL
FC(F)(F)Oc1ccc(Nc2cc(-c3cn[nH]c3)ncn2)cc1	male BALB/c mouse	plasma	oral	20 mg/kg	–	6110 ng·h/mL
CN1CCC[C@H](CN2c3ccccc3Sc3ccccc32)C1.Cl	mouse	plasma	oral	64 mg/kg	single dose	6010 ng·h/mL
CCc1cc(OC)c2nccc(N3CCc4c(cc(Cn5ccnc5)cc4-c4cn(C)nc4C(F)(F)F)C3=O)c2c1	male CD-1 mouse	plasma	oral	150 mg/kg	–	224000 ng·h/mL
CNC(=O)c1cc(Oc2ccc(NC(=O)Nc3ccc(Cl)c(C(F)(F)F)c3)c(F)c2)cc[n+]1[O-]	mouse	plasma	oral	10 mg/kg	single dose	1930 ng·h/mL
Cc1c2c(n(-c3ccc(F)cc3Cl)c1-c1ccc(OS(=O)(=O)CCC(F)(F)F)cc1)CCN(N1CCCCC1)C2=O	mouse	plasma	oral	6 µmol/kg	single dose	0.89 µM·h
CS(=O)(=O)CCNCc1ccc(-c2ccc3ncnc(Nc4ccc(OCc5cccc(F)c5)c(Cl)c4)c3c2)o1	nude mouse	plasma	oral	100 mg/kg	single dose	97500 ng·h/mL
COc1ccc2nccc(N3CCc4c(cc(Cn5ccnc5)cc4-c4cn(C)nc4C(F)(F)F)C3=O)c2c1	male CD-1 mouse	plasma	oral	10 mg/kg	–	2080 ng·h/mL
Cc1c(C(=O)NN2CCCCC2)nc(-c2ccc(Cl)cc2Cl)n1-c1ccc(OS(=O)(=O)CCC(F)(F)F)cc1	mouse	plasma	oral	20 µmol/kg	single dose	6.3 µM·h
